Experimental data taken from paper PMC3855573 (Biochemistry, 2013).
Several values for one entry are separate records, joined by “and”; a condition that tells them apart may be missing. Identical values can stand only once. Like-named read-outs stand apart in the source and are kept apart here.

How the values were obtained:
MV FlAsH = MV FlAsH (Gallus gallus, UniProt Q02440, D297C/G292C/I296C/S293C/V295G); experiment: Actin-activated steady-state ATPase, NADH coupled assay; format: biochemical, chicken; conditions: 20 μM actin, 25°C
acto-MV FlAsH = acto-MV FlAsH (Gallus gallus, UniProt Q02440, D297C/G292C/I296C/S293C/V295G); experiment: Mg dependence of ADP release rate constants; format: binding, chicken; conditions: read-out: KD.Mg, Eq. 14
How it was run: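 Acto-MV FlAsH·mantdADP (final 0.25 μM MV FlAsH, 0.5 μM actin, 10 μM mantdADP) stopped-flow mixed with 1 mM ATP at 25°C. Buffer: K50TCEP, pH 7.0, with 0.5–10 mM MgCl2; free Mg calculated from stability constants. FRET read with 365 nm excitation and 515 nm long-pass emission. Biexponential rate constants vs free Mg fitted to Eq. 14 to extrapolate Mg-free and Mg-saturated values and KD.Mg.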

[1] = read-out: KD of Mg for free ADP; previously determined; cited from earlier work

Row | SMILES | actin-activated ATPase rate (MV FlAsH; K50 buffer containing 4 mM EDTA (Mg free)) [s⁻¹] | reduction in actin-activated ATPase activity (MV FlAsH; high free Mg (3–9 mM) versus low free Mg (0.1–0.3 mM)) | Kd (acto-MV FlAsH; actomyosin V strong ADP binding conformation) [µM] | Kd (acto-MV FlAsH; actomyosin V weak ADP binding conformation) [µM] | Kd [1] [µM]
1 | O=C(O)CN(CCN(CC(=O)O)CC(=O)O)CC(=O)O [EDTA, reference compound] | 0.06 |  |  |  | 
2 | [Mg+2] [Mg, magnesium] |  | 50–60% and 60% | 900 ± 400 | 600 ± 300 | 350 ± 300
